Reference: ChEMBL document CHEMBL4304771, “Design, synthesis and biological activity of N-(2-phenoxy)ethyl imidazo[1,2-a]pyridine-3-carboxamides as new antitubercular agents” (Eur J Med Chem, 2019)
≈ marks a conversion by molar mass, not a printed value.

Key:
[1] = test system: Mycobacterium tuberculosis; assay: Antitubercular activity against multidrug resistant Mycobacterium tuberculosis isolate 9160 assessed as parasite growth inhibition measured after 7 days incubation by microplate alamar blue assay; type: functional; conditions: isolate 9160, 168 h
How it was run: (§1)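 Strains grown to late log phase in 7H9 with 0.2% glycerol, 0.05% Tween 80 and 10% ADC. Cells washed, resuspended in PBS, filtered (8 µm) and frozen at -80 °C. Two-fold compound dilutions, 2 × 10⁵ CFU per well, 37 °C for 7 days. Tween 80 and Alamar blue then added for 16-24 h; fluorescence read at ex 530/em 590 nm. MIC = lowest concentration giving ≥90% fluorescence reduction versus mean of bacterium-only controls.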

[2] = test system: Mycobacterium tuberculosis; assay: Antitubercular activity against multidrug resistant Mycobacterium tuberculosis isolate 11168 assessed as parasite growth inhibition measured after 7 days incubation by microplate alamar blue assay; type: functional; conditions: isolate 11168, 168 h; how it was run: as §1

| SMILES | MIC [1] [µg/mL] | MIC [2] [µg/mL] |
| --- | --- | --- |
| CCc1nc2ccc(C)cn2c1C(=O)NCCOc1ccc(OC)cc1 | 0.394 (≈ 1.11 µM) | < 0.016 |
| COc1ccc2nc(C)c(C(=O)NCCOc3ccc(N4CCC(C(F)(F)F)CC4)cc3)n2c1 | 0.111 (≈ 0.233 µM) | < 0.016 |
| CCc1nc2ccc(Br)cn2c1C(=O)NCCOc1ccc(N2CCC(C(F)(F)F)CC2)cc1 | 0.13 (≈ 0.241 µM) | < 0.016 |
| COc1ccc2nc(C)c(C(=O)NCCOc3ccc(N4CC5CCCCC5C4)cc3)n2c1 (stereo unspecified) | < 0.016 | < 0.016 |
| CO[C@H]1/C=C/O[C@@]2(C)Oc3c(C)c(O)c4c(O)c(c(/C=N/N5CCN(C)CC5)c(O)c4c3C2=O)NC(=O)/C(C)=C\C=C\[C@H](C)[C@H](O)[C@@H](C)[C@@H](O)[C@@H](C)[C@H](OC(C)=O)[C@@H]1C [RIFAMPIN] | 38.6 (≈ 47 µM) | 36.9 (≈ 44.8 µM) |
| CCc1nc2ccc(C)cn2c1C(=O)NCCOc1ccc(N2CC3CCCCC3C2)cc1 (stereo unspecified) | 0.024 (≈ 0.0537 µM) | < 0.016 |
| CCc1nc2ccc(Cl)cn2c1C(=O)NCCOc1ccc(Br)cc1 | 0.311 (≈ 0.736 µM) | 0.063 (≈ 0.149 µM) |
| CCc1nc2ccc(Br)cn2c1C(=O)NCCOc1ccc(N2CCCCC2)cc1 | < 0.016 | < 0.016 |
| COc1ccc(OCCNC(=O)c2c(C3CC3)nc3ccc(C)cn23)cc1 | 0.429 (≈ 1.17 µM) | < 0.016 |
| O=c1nc(N2CCN(CC3CCCCC3)CC2)sc2c([N+](=O)[O-])cc(C(F)(F)F)cc12 [MACOZINONE] | 0.232 (≈ 0.508 µM) | 0.116 (≈ 0.254 µM) |
| CCc1nc2ccc(Cl)cn2c1C(=O)NCCOc1ccc(N2CCN(c3ccc(F)cc3)CC2)cc1 | 0.016 (≈ 0.0306 µM) | < 0.016 |
| CCc1nc2ccc(Br)cn2c1C(=O)NCCOc1ccc(N2CC3CCCCC3C2)cc1 (stereo unspecified) | 0.032 (≈ 0.0626 µM) | < 0.016 |
| CCc1nc2ccc(Cl)cn2c1C(=O)NCc1ccc(N2CCC(c3ccc(OC(F)(F)F)cc3)CC2)cc1 [TELACEBEC] | 0.057 (≈ 0.102 µM) | < 0.016 |
| CCc1nc2ccc(Cl)cn2c1C(=O)NCCOc1ccc(N(C)C)cc1 | 0.225 (≈ 0.582 µM) | < 0.016 |
| COc1ccc2nc(C)c(C(=O)NCCOc3ccc(Br)cc3)n2c1 | 0.5 (≈ 1.24 µM) | 0.125 (≈ 0.309 µM) |
| CCc1nc2ccc(Br)cn2c1C(=O)NCCOc1ccc(Br)cc1 | 0.449 (≈ 0.961 µM) | 0.125 (≈ 0.268 µM) |
| CCc1nc2ccc(Cl)cn2c1C(=O)NCCOc1ccc(Cl)cc1 | 1 (≈ 2.64 µM) | 0.25 (≈ 0.661 µM) |
| NNC(=O)c1ccncc1 [ISONIAZID] | > 40 | > 40 |
